ChEMBL document CHEMBL1124934, “Synthesis and structure-activity relationships of dynorphin A-(1-8) amide analogues” (J Med Chem, 1990)
Square brackets hold non-standard residues; d marks the D form. Peptide text beside a SMILES is read from it. Phe(4-NO2) = N[C@@H](Cc1ccc([N+](=O)[O-])cc1)C(=O)O; NMeY = CN[C@@H](Cc1ccc(O)cc1)C(=O)O; Sar = CNCC(=O)O

Columns and labels:
Mus musculus [1] = assay: Evaluated for analgesic effect using mouse tail-pinch test after intravenous administration; format: functional
Summary of the method: (§1)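 Mice, intravenous dosing, tail-pinch analgesia test. Four doses per compound, each dose tested on at least eight animals, giving ED50 in mg/kg.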

Mu-type opioid receptor [2] = biological target: T1, Mu-type opioid receptor (Cavia porcellus, UniProt P97266); assay: Evaluated for inhibitory activity against Opioid receptor mu 1 of guinea pig ileum (GPI); format: tissue-based
Mu-type opioid receptor [3] = biological target: T1, Mu-type opioid receptor; assay: Binding affinities against Opioid receptor mu 1 of guinea pig brain membrane using [3H]DAGO as the radioligand using competition binding assays.
Summary of the method: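 μ-site competition binding on crude P2 membranes from male Hartley guinea pig brain (1 g original wet weight/20 mL, 50 mM Tris-HCl pH 7.6) with 5 nM [3H]DAGO and varied competitor, 60 min at 25 °C. GF/B filtration (1% polyethylenimine presoaked), six ice-cold buffer rinses, scintillation counting. Nonspecific binding with 10 μM levallorphan. Mean of five or six determinations ± SEM.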

[4] = biological target: Delta-type opioid receptor (Mus musculus, UniProt P32300); assay: Evaluated for inhibitory activity against Opioid receptor delta 1 of mouse vas deferens (MVD).; format: tissue-based
Mus musculus [5] = assay: Evaluated for analgesic effect using mouse tail-pinch test after intravenous administration; 0.64-2.34; format: functional; summary of the method: as §1
Mus musculus [6] = assay: Evaluated for analgesic effect using mouse tail-pinch test after intravenous administration; 0.25-2.26; format: functional; summary of the method: as §1
Mus musculus [7] = assay: Evaluated for analgesic effect using mouse tail-pinch test after intravenous administration; 2.08-7.27; format: functional; summary of the method: as §1
Mus musculus [8] = assay: Evaluated for analgesic effect using mouse tail-pinch test after intravenous administration; 1.97-5.67; format: functional; summary of the method: as §1
Mus musculus [9] = assay: Evaluated for analgesic effect using mouse tail-pinch test after intravenous administration; 9.61-14.34; format: functional; summary of the method: as §1

T1 sequence (P97266 whole entry): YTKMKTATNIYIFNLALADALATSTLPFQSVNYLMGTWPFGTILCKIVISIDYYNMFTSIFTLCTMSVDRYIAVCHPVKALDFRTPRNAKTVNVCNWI
Delta-type opioid receptor, sequence (P32300 whole entry): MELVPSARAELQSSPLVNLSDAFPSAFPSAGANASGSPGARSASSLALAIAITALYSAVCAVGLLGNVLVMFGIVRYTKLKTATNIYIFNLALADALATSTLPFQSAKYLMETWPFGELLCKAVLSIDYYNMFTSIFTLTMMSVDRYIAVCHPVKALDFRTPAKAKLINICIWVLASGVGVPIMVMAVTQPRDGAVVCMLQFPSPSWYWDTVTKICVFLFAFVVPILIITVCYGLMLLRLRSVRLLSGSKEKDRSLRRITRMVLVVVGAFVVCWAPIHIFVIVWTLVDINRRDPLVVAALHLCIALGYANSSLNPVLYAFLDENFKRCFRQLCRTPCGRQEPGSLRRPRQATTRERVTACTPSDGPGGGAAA

Row | SMILES | IC50 (Mu-type opioid receptor [2]) [nM] | Ki (Mu-type opioid receptor [3]) [nM] | IC50 [4] [nM] | further results
1 | CN[C@@H](Cc1ccc(O)cc1)C(=O)NCC(=O)NCC(=O)N[C@H](Cc1ccccc1)C(=O)N[C@H](C)C(=O)N[C@@H](CCCN=C(N)N)C(=O)N[C@@H](CCCN=C(N)N)C(=O)N[C@@H](CC(C)C)C(N)=O | – | – | – | ED50 (Mus musculus [1]): > 20 mg/kg
2 | CN[C@@H](Cc1ccc(O)cc1)C(=O)NCC(=O)NCC(=O)N[C@@H](Cc1ccc([N+](=O)[O-])cc1)C(=O)N[C@@H](CC(C)C)C(=O)N[C@@H](CCCN=C(N)N)C(=O)N[C@@H](CCCN=C(N)N)C(=O)N[C@@H](CC(C)C)C(N)=O (H-[NMeY]GG[Phe(4-NO2)]LRRL-NH2) | 1.3 | 1.01 | 3.8 | ED50 (Mus musculus [5]): 1.23 mg/kg
3 | CCCCCCNC(=O)[C@H](CC(C)C)NC(=O)[C@H](CCCN=C(N)N)NC(=O)[C@H](CCCN=C(N)N)NC(=O)[C@H](CC(C)C)NC(=O)[C@@H](Cc1ccccc1)NC(=O)CNC(=O)CNC(=O)[C@H](Cc1ccc(O)cc1)NC | – | – | – | ED50 (Mus musculus [1]): > 7 mg/kg
4 | CC(C)C[C@H](NC(=O)[C@H](CCCN=C(N)N)NC(=O)[C@H](CCCN=C(N)N)NC(=O)[C@H](CC(C)C)NC(=O)[C@H](Cc1ccccc1)NC(=O)CNC(=O)CN(C)C(=O)[C@@H](N)Cc1ccc(O)cc1)C(N)=O (H-Y[Sar]GFLRRL-NH2) | – | – | – | ED50 (Mus musculus [1]): > 10 mg/kg
5 | CCNC(=O)[C@@H](CC(C)C)NC(=O)[C@H](CCCN=C(N)N)N(C)C(=O)[C@H](CCCN=C(N)N)NC(=O)[C@H](CC(C)C)NC(=O)[C@H](Cc1ccccc1)NC(=O)CNC(=O)CNC(=O)[C@H](Cc1ccc(O)cc1)NC | – | – | – | ED50 (Mus musculus [6]): 0.75 mg/kg
6 | CCNC(=O)[C@@H](CC(C)C)NC(=O)[C@H](CCCN=C(N)N)N(C)C(=O)[C@H](CCCN=C(N)N)NC(=O)[C@@H]1CSSC[C@@H](NC(=O)[C@@H](N)Cc2ccc(O)cc2)C(=O)NCC(=O)N[C@@H](Cc2ccccc2)C(=O)N1 | 0.007 | 0.85 | 0.13 | –
7 | CN[C@@H](Cc1ccc(O)cc1)C(=O)NCC(=O)NCC(=O)N[C@H](Cc1ccccc1)C(=O)N[C@@H](CC(C)C)C(=O)N[C@@H](CCCNC(=N)N)C(=O)N[C@@H](CCCNC(=N)N)C(=O)N[C@@H](CC(C)C)C(N)=O | – | 2.81 | 5.2 | ED50 (Mus musculus [7]): 3.89 mg/kg
8 | CN[C@@H](Cc1ccc(O)cc1)C(=O)N[C@@H](C)C(=O)NCC(=O)N[C@@H](Cc1ccccc1)C(=O)N[C@@H](CC(C)C)C(=O)N[C@@H](CCCNC(=N)N)C(=O)N[C@@H](CCCNC(=N)N)C(=O)N[C@@H](CC(C)C)C(N)=O (H-[NMeY]AGFLRRL-NH2) | 13.9 | 1.25 | 25.7 | –
9 | CN[C@@H](Cc1ccc(O)cc1)C(=O)NCC(=O)N[C@H](C)C(=O)N[C@@H](Cc1ccccc1)C(=O)N[C@@H](CC(C)C)C(=O)N[C@@H](CCCN=C(N)N)C(=O)N[C@@H](CCCN=C(N)N)C(=O)N[C@@H](CC(C)C)C(N)=O | 12.7 | – | 210 | –
10 | CN[C@@H](Cc1ccc(O)cc1)C(=O)NCC(=O)NCC(=O)N[C@@H](Cc1ccccc1)C(=O)N[C@H](C)C(=O)N[C@@H](CCCNC(=N)N)C(=O)N[C@@H](CCCNC(=N)N)C(=O)N[C@H](CC(C)C)C(N)=O | 6000 | – | 9800 | –
11 | CCNC(=O)[C@H](CC(C)C)NC(=O)[C@H](CCCN=C(N)N)NC(=O)[C@H](CCCN=C(N)N)NC(=O)[C@H](CC(C)C)NC(=O)[C@@H](Cc1ccccc1)NC(=O)CNC(=O)CNC(=O)[C@H](Cc1ccc(O)cc1)NC | – | – | – | ED50 (Mus musculus [8]): 3.34 mg/kg
12 | CC(C)C[C@H](NC(=O)[C@H](CCCN=C(N)N)NC(=O)[C@H](CCCN=C(N)N)NC(=O)[C@H](CC(C)C)NC(=O)[C@H](Cc1ccccc1)NC(=O)CNC(=O)[C@H](C)NC(=O)[C@@H](N)Cc1ccc(O)cc1)C(N)=O (H-YAGFLRRL-NH2) | 6.9 | – | 9.1 | ED50 (Mus musculus [9]): 11.7 mg/kg
13 | CCNC(=O)[C@@H](CC(C)C)NC(=O)[C@H](CCCN=C(N)N)N(C)C(=O)[C@H](CCCN=C(N)N)NC(=O)[C@H](CC(C)C)NC(=O)[C@H](Cc1ccc([N+](=O)[O-])cc1)NC(=O)CNC(=O)CNC(=O)[C@H](Cc1ccc(O)cc1)NC | 0.5 | 1.74 | 3.7 | –
14 | CN[C@@H](Cc1ccc(O)cc1)C(=O)NCC(=O)NCC(=O)N[C@@H](Cc1ccccc1)C(=O)N[C@@H](CC(C)C)C(=O)N[C@@H](CCCCN=C(N)N)C(=O)N[C@@H](CCCN=C(N)N)C(=O)N[C@H](CC(C)C)C(N)=O | – | – | – | ED50 (Mus musculus [1]): > 8 mg/kg
15 | CN[C@@H](Cc1ccc(O)cc1)C(=O)NCC(=O)NCC(=O)N[C@@H](Cc1ccccc1)C(=O)N[C@@H](CC(C)C)C(=O)N(C)[C@@H](CCCN=C(N)N)C(=O)N[C@@H](CCCN=C(N)N)C(=O)N[C@H](CC(C)C)C(N)=O | 20.6 | – | 114 | –
16 | CN[C@@H](Cc1ccc(O)cc1)C(=O)NCC(=O)NCC(=O)N[C@@H](Cc1ccccc1)C(=O)N(C)[C@@H](CC(C)C)C(=O)N[C@@H](CCCNC(=N)N)C(=O)N[C@@H](CCCNC(=N)N)C(=O)N[C@H](CC(C)C)C(N)=O | 11.9 | – | 25.3 | –
